Results reported in publication PMC6736600 (Cell chemical biology, 2019).
Where two headings read alike, the source gives them in different places.

Experiments:
[1] = Cytotoxicity, methylene blue, 72 hours; format: cell-based; conditions: human, CEM cells (acute lymphoblastic lymphoma)
HIV-1 IIIB = assay: HIV-1 inhibition in TZM-bl reporter cells; format: cell-based; conditions: read-out: HIV-1 IC50, ± SD
In short: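 TZM-bl cells (HeLa-derived; CD4, CCR5, CXCR4; LTR-driven β-galactosidase and luciferase reporters), 5 × 10³ per well, grown 1–2 days at 37°C, 5% CO2. Serially diluted test compound applied 30 min before infection with HIV-1 IIIB at MOI of one. Reporter activity read per well; IC50 from ≥ three independent experiments, standard deviation given.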

[2] = Cytotoxicity, methylene blue, 72 hours; format: cell-based; conditions: human, TZM-bl cells
N119^3.35A CXCR4 = N119^3.35A CXCR4 (Homo sapiens, UniProt P61073, N119A); format: cell-based; conditions: for functional classification on the N119^3.35A CAM: dose-response without CXCL12, classification at 1 μM by one-way ANOVA vs DMSO; for signal as % maximum of the WT signaling levels: N119^3.35A CAM, basal CAM activity roughly 47% of maximum WT response to CXCL12
Chain of N119^3.35A CXCR4 (P61073 whole entry N119A): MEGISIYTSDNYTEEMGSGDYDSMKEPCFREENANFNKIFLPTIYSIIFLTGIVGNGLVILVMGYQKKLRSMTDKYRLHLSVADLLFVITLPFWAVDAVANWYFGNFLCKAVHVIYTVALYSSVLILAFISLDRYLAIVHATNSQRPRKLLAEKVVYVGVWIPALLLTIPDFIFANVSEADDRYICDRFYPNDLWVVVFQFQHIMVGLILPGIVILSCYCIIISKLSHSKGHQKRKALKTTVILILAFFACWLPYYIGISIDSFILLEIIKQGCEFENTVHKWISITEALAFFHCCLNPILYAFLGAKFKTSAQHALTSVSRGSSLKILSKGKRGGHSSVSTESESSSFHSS

human CXCR4 = human CXCR4 (Homo sapiens, UniProt P61073); conditions: CXCL12 binding IC50, WT CXCR4, 125I-CXCL12, HEK-293 membranes; ± SD
Chain of human CXCR4 (P61073 whole entry): as the sequence (P61073 whole entry N119A) above, with A119N counted along it

HIV-1 = conditions: read-out: HIV-1 IC50, cited from earlier work
N119^3.35S CXCR4 CAM = conditions: ref Mona et al., 2016; cited from earlier work
N119^3.35A/S CXCR4 CAMs = conditions: ref Zhang et al., 2002; cited from earlier work

Cl.c1nc2c(NCc3cn(CCCNCCCNC4CCCCC4)nn3)nc(N3CCNCC3)nc2[nH]1 [CX0298, N-Cyclohexyl-N’-(3-{4-[(2-piperazin-1-yl-9H-purin-6-ylamino)-methyl]-[1,2,3]triazol-1-yl}-propyl)-propane-1,3-diamine hydrochloride salt]
CC50 at 72 h [1]: > 50000 nM
IC50 (HIV-1 IIIB): 4.2 ± 0.3 nM
CC50 at 72 h [2]: > 50000 nM
functional classification on the N119^3.35A CAM (N119^3.35A CXCR4): neutral antagonists
IC50 (human CXCR4): 27.8 ± 1.9 nM

Cl.c1nc2c(NCC3CCC(CNCCCNC4CCCCC4)CC3)nc(N3CCNCC3)nc2[nH]1 (stereo not shown) [Compound B7, N-Cyclohexyl-N’-{4-[(2-piperazin-1-yl-9H-purin-6-ylamino)-methyl]-cyclohexylmethyl}-propane-1,3-diamine hydrochloride salt]
CC50 at 72 h [1]: > 50000 nM
IC50 (HIV-1 IIIB): 2.4 ± 0.4 nM
CC50 at 72 h [2]: > 50000 nM
functional classification on the N119^3.35A CAM (N119^3.35A CXCR4): neutral antagonists
IC50 (human CXCR4): 28 ± 2.7 nM

CC1(C)CN2C(CSC(=NC3CCCCC3)NC3CCCCC3)=CSC2=N1 [IT1t, N,N’-dicyclohexylcarbamimidothioic acid (5,6-dihydro-6,6-dimethylimidazo[2,1-b]thiazol-3-yl)methyl ester]
effect on N119^3.35A signaling levels vs DMSO (N119^3.35A CXCR4; 1 μM, p < 0.0001): significantly reduced signaling levels
signal as % maximum of the WT signaling levels (N119^3.35A CXCR4): ~ 25%
functional classification on the N119^3.35A CAM (N119^3.35A CXCR4): inverse agonism
IC50 (HIV-1; ref Thoma et al., 2008): 40 nM
functional classification on the N119^3.35S CAM (N119^3.35S CXCR4 CAM): inverse agonist

c1cc(CN2CCCNCCNCCCNCC2)ccc1CN1CCCNCCNCCCNCC1 [AMD3100]
functional classification on N119^3.35A/S CAMs (N119^3.35A/S CXCR4 CAMs): partial agonist
signal as % maximum of the WT signaling levels (N119^3.35A CXCR4): ~ 83%
functional classification on the N119^3.35A CAM (N119^3.35A CXCR4): partial agonism
IC50 (HIV-1; ref Schols et al., 1997): 4 to 10 nM
